From ChEMBL document CHEMBL1773040, “Briarane diterpenes diminish COX-2 expression in human colon adenocarcinoma cells” (2011)
Active and inactive are the calls of the source. The calls are words filed in the database; no cut-off is given here.

Experiments:
Caco-2 [1] = test: Cytotoxicity against human Caco2 cells assessed as decrease in cell viability at 30 uM after 24 hrs by trypan blue exclusion assay; type: functional
Procedure, shortened: (§1)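 Caco-2 cells kept in MEM with 10% heat-inactivated FBS, penicillin G and streptomycin at 37 C, 5% CO2. Compounds given from a 5 mg/mL DMSO stock; exponentially growing cells seeded in complete medium with compound for 24 h. Floating and adherent cells pooled, mixed with 0.4% trypan blue, and stained/unstained cells counted by hemacytometer. Each experiment run three times.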

Caco-2 [2] = test: Decrease in PMA-induced COX-2 mRNA expression in human Caco2 cells at 10 to 15 uM after 24 hrs by PCR analysis; type: functional, cell-based
Caco-2 [3] = test: Cytotoxicity against human Caco2 cells assessed as decrease in cell viability at 15 uM after 24 hrs by trypan blue exclusion assay; type: functional; procedure, shortened: as §1
RAW264.7 = test: Decrease in PMA-induced COX-2 mRNA expression in mouse RAW264.7 cells at 5 to 15 uM after 24 hrs by PCR analysis; type: functional, cell-based
Procedure, shortened: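 RAW 264.7 monolayers stimulated with PMA and co-incubated with compound (0–15 μM) for 24 h. Total RNA isolated; equal RNA amounts reverse-transcribed to cDNA. COX-2 fragments amplified by PCR: 94 C 3 min, then 35 cycles of 94 C 30 s, 56 C 1 min, 78 C 30 s. GAPDH served as reference.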

Caco-2 [4] = test: Cytotoxicity against human Caco2 cells assessed as decrease in cell viability at 5 to 30 uM after 24 hrs by trypan blue exclusion assay; type: functional, cell-based; procedure, shortened: as §1
Caco-2 [5] = test: Cytotoxicity against human Caco2 cells assessed as decrease in cell viability at 20 uM after 24 hrs by trypan blue exclusion assay; type: functional; procedure, shortened: as §1
Caco-2 [6] = test: Decrease in PMA-induced COX-2 mRNA expression in human Caco2 cells at 5 to 15 uM after 24 hrs by PCR analysis; type: functional, cell-based

SMILES	Activity (Caco-2 [1])	Activity (Caco-2 [2])	Activity (Caco-2 [3])	Activity (RAW264.7)	Activity (Caco-2 [4])	Activity (Caco-2 [5])	Activity (Caco-2 [6])
CCCCCCCC(=O)O[C@@H]1C[C@H](O)[C@@]2(C)C=C[C@@H](OC(C)=O)[C@@](C)(O)[C@@H]2[C@H](OC(C)=O)[C@]23O[C@@]2(C)C(=O)O[C@H]3/C=C\1C [BRIALALEPOLIDE C]	75%	Active	50%	Active	Dose-dependent effect	–	–
CCCCCC(=O)O[C@@H]1C[C@H](O)[C@@]2(C)C=C[C@@H](OC(C)=O)[C@@](C)(O)[C@@H]2[C@H](OC(C)=O)[C@]23O[C@@]2(C)C(=O)O[C@H]3/C=C\1C [BRIALALEPOLIDE B]	–	Active	–	Active	Dose-dependent effect	50%	–
CC(=O)O[C@@H]1C[C@H](O)[C@@]2(C)C=C[C@@H](OC(C)=O)[C@@](C)(O)[C@@H]2[C@H](OC(C)=O)[C@]23O[C@@]2(C)C(=O)O[C@H]3/C=C\1C [BRIALALEPOLIDE A]	50%	–	–	inactive	Dose-dependent effect	–	inactive
